According to ChEMBL document CHEMBL3112500, “Synthesis and biological evaluation of allylated and prenylated mono-carbonyl analogs of curcumin as anti-inflammatory agents” (Eur J Med Chem, 2014):
Calls of active or inactive are those of the source. No cut-off for these calls is given here.

How the values were obtained:
[1] = test system: RAW264.7; experiment: Antiinflammatory activity in mouse RAW264.7 cells assessed as inhibition of LPS-induced IL-6 release pretreated at 10 uM for 2 hrs prior LPS challenge measured after 22 hrs post challenge by ELISA; assay type: functional
In short: (§1)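 RAW 264.7 cells plated at 4.0 × 10⁵ per plate overnight (37 °C, 5% CO₂). Pretreated 2 h, then stimulated with LPS 0.5 µg/ml (in PBS) for 22 h. Medium TNF-α and IL-6 measured by ELISA, normalized to total cell protein (Bio-Rad assay) and expressed as percent of LPS control. Mean ± SE, 3–5 independent experiments.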

[2] = Cytotoxicity against human HL-7702 cells at 10 uM after 24 hrs by MTT assay; assay type: cell-based; conditions: l02, 24 h
In short: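 HL-7702 cells, 5000 per well, in 1640 medium with 5% heat-inactivated serum, 37 °C, 5% CO₂. Compounds in DMSO, diluted in medium to final 10 µM, applied for 24 h. MTT (5 mg/ml in 0.9% NaCl) added for 3 h, then cells dissolved in DMSO and absorbance read at 570 nm.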

[3] = test system: RAW264.7; experiment: Antiinflammatory activity in mouse RAW264.7 cells assessed as inhibition of LPS-induced IL-6 gene expression pretreated at 10 uM for 2 hrs prior LPS challenge measured after 6 hrs post challenge by RT-qPCR analysis; assay type: functional, cell-based
In short: (§2)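 RAW 264.7 cells in DMEM with 10% FBS, plated at 4.0 × 10⁵ per plate overnight at 37 °C, 5% CO₂. Pretreatment 2 h, then LPS 0.5 µg/ml for 6 h. IL-6, TNF-α and IL-1β mRNA quantified by RT-qPCR, normalized to β-actin mRNA and expressed as ratio to DMSO. Mean ± SD of 3–5 independent experiments.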

[4] = test system: RAW264.7; experiment: Antiinflammatory activity in mouse RAW264.7 cells assessed as inhibition of LPS-induced TNF-alpha gene expression pretreated at 10 uM for 2 hrs prior LPS challenge measured after 6 hrs post challenge by RT-qPCR analysis; assay type: functional, cell-based; in short: as §2
[5] = test system: RAW264.7; experiment: Antiinflammatory activity in mouse RAW264.7 cells assessed as inhibition of LPS-induced IL-1beta gene expression pretreated at 10 uM for 2 hrs prior LPS challenge measured after 6 hrs post challenge by RT-qPCR analysis; assay type: functional, cell-based; in short: as §2
[6] = Chemical stability of the compound in phosphate buffer at pH 7.4 assessed as compound degradation at 20 uM up to 25 mins by UV-visible absorption spectrum assay; assay type: physicochemical; conditions: read-out: Drug degradation
[7] = test system: RAW264.7; experiment: Antiinflammatory activity in mouse RAW264.7 cells assessed as inhibition of LPS-induced IL-6 release pretreated for 2 hrs prior LPS challenge measured after 22 hrs post challenge by ELISA; assay type: functional, cell-based
In short: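 Dose series in RAW 264.7 cells: pretreatment at 1.1, 3.3 and 10 µM for 2 h, then LPS 0.5 µg/ml for 22 h. Medium IL-6 determined by ELISA and normalized to total protein.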

[8] = test system: RAW264.7; experiment: Antiinflammatory activity in mouse RAW264.7 cells assessed as inhibition of LPS-induced TNFalpha release pretreated at 10 uM for 2 hrs prior LPS challenge measured after 22 hrs post challenge by ELISA; assay type: functional; in short: as §1
[9] = Chemical stability of the compound in phosphate buffer at pH 7.4 at 20 uM up to 25 mins by UV-visible absorption spectrum assay; assay type: physicochemical; conditions: pH 7.4, 25 min
[10] = test system: Peritoneal macrophage cell; experiment: Antiinflammatory activity in mouse peritoneal macrophages assessed as inhibition of LPS-induced IL6 protein expression pretreated for 2 hrs prior LPS challenge measured after 22 hrs post challenge by ELISA; assay type: functional, cell-based
In short: (§3)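 Peritoneal macrophages from ICR mice elicited by i.p. thioglycollate, collected by lavage with PBS containing 30 mM EDTA, in RPMI-1640, nonadherent cells washed off at 3 h. Plated at 4.0 × 10⁵ per 35 mm plate. Pretreatment 2 h, then LPS 0.5 µg/ml for 22 h. IL-6 and TNF-α in medium measured by ELISA, normalized to total protein. 3 independent experiments.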

[11] = test system: Mus musculus; experiment: Antiinflammatory activity in C57BL/6 mouse sepsis model assessed as increase in survival rate at 10 mg/kg, iv administered 15 mins prior LPS-challenge measured after 7 days; assay type: functional
In short: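 Male C57BL/6 mice (18–22 g) were dosed i.v. 15 min before i.p. LPS at 20 mg/kg. Drug solution was 2 mg/ml in macrogol 15 hydroxystearate (5–10%), with or without medium-chain triglycerides (0.5–2%). Controls received vehicle (10% solubilizer, 2% MCT). Survival was recorded every 12 h for 7 days; n = 9 per group.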

[12] = test system: Peritoneal macrophage cell; experiment: Antiinflammatory activity in mouse peritoneal macrophages assessed as inhibition of LPS-induced TNFalpha protein expression pretreated for 2 hrs prior LPS challenge measured after 22 hrs post challenge by ELISA; assay type: functional, cell-based; in short: as §3

Compound	inhibition at 10 µM [1] [%]	Activity [2]	other results
COc1cc(/C=C2\CC/C(=C\c3ccc(OCC=C(C)C)c(OC)c3)C2=O)ccc1OCC=C(C)C	20	Non-toxic	–
C=CCc1cc(/C=C/C(=O)/C=C/c2ccc(N(C)C)cc2)ccc1OC	20	Non-toxic	–
COc1cc(/C=C/C(=O)CC(=O)/C=C/c2ccc(O)c(OC)c2)ccc1O [CURCUMIN]	20	Non-toxic	inhibition [3]: Active; inhibition [4]: Active; inhibition [5]: Active; degraded at 25 min, 20 µM [6]: > 45%
C=CCc1cc(/C=C/C(=O)/C=C/c2ccccc2C(F)(F)F)ccc1OC	–	Non-toxic	–
CC(C)=CCOc1ccc(/C=C2\CCC/C(=C\c3ccc(OCC=C(C)C)cc3)C2=O)cc1	20	Non-toxic	–
C=CCc1cc(/C=C/C(=O)/C=C/c2cc(F)ccc2F)ccc1OC	–	Non-toxic	–
C=CCc1cc(/C=C/C(=O)/C=C/c2cccc(Br)c2)ccc1OC	20	Non-toxic	–
C=CCc1cc(/C=C/C(=O)/C=C/c2cc(OC)c(OC)cc2OC)ccc1OC	20	Non-toxic	inhibition [7]: Dose-dependent effect; inhibition [8]: Active; inhibition [3]: Active; inhibition [4]: Active; inhibition [5]: Active
C=CCc1cc(/C=C/C(=O)/C=C/c2ccc(O)c(CC=C)c2)ccc1O	96.4	Non-toxic	inhibition [7]: Dose-dependent effect; Stability [9]: Stable; inhibition [8]: Active; inhibition [3]: Active; inhibition [4]: Active; inhibition [5]: Active
C=CCOc1ccc(/C=C/C(=O)/C=C/c2ccc(OCC=C)cc2)cc1	–	Non-toxic	–
C=CCc1cc(/C=C/C(=O)/C=C/c2cc(F)ccc2OC)ccc1OC	20	Non-toxic	–
C=CCc1cc(/C=C2\CC/C(=C\c3ccc(O)c(CC=C)c3)C2=O)ccc1O	20	Non-toxic	–
CC(C)=CCOc1ccc(/C=C/C(=O)/C=C/c2ccc(OCC=C(C)C)cc2)cc1	–	Non-toxic	–
C=CCc1cc(/C=C/C(=O)/C=C/c2ccc(OC(C)(C)C)cc2)ccc1OC	20	Non-toxic	–
C=CCc1cc(/C=C/C(=O)/C=C/c2ccc(OC)c(OC)c2)ccc1OC	20	Non-toxic	–
C=CCc1cc(/C=C/C(=O)/C=C/c2c(F)cccc2Br)ccc1OC	20	Non-toxic	–
C=CCOc1ccc(/C=C/C(=O)/C=C/c2ccc(OC)c(OC)c2)cc1	–	Non-toxic	–

Compound	inhibition at 10 µM [1] [%]	Activity [2]	other results
C=CCc1cc(/C=C/C(=O)/C=C/c2ccc([N+](=O)[O-])cc2)ccc1O	20	Non-toxic	–
C=CCc1cc(/C=C/C(=O)/C=C/c2cccc(Cl)c2Cl)ccc1OC	20	Non-toxic	–
C=CCc1cc(/C=C/C(=O)/C=C/c2ccc(Br)cc2)ccc1OC	20	Non-toxic	–
C=CCc1cc(/C=C/C(=O)/C=C/c2cc(Br)ccc2Br)ccc1OC	91.1	Non-toxic	inhibition [10]: Dose-dependent effect; inhibition [7]: Dose-dependent effect; Stability [9]: Stable; inhibition at 10 µM [8]: 67.5%; survival at 10 mg/kg [11]: 45%; inhibition [3]: Active; inhibition [4]: Active; inhibition [5]: Active; inhibition [12]: Dose-dependent effect
C=CCOc1ccc(/C=C/C(=O)/C=C/c2ccc(F)cc2)c(O)c1	20	Non-toxic	–
C=CCc1cc(/C=C/C(=O)/C=C/c2ccc(OC)c(OC)c2)ccc1O	20	Non-toxic	inhibition [7]: Dose-dependent effect; inhibition [3]: Active; inhibition [4]: Active; inhibition [5]: Active
C=CCc1cc(/C=C/C(=O)/C=C/c2ccc(C(F)(F)F)cc2)ccc1OC	20	Non-toxic	–
C=CCc1cc(/C=C/C(=O)/C=C/c2ccc(N3CCOCC3)cc2)ccc1OC	20	Non-toxic	inhibition [7]: Dose-dependent effect; inhibition [3]: Active; inhibition [4]: Active; inhibition [5]: Active
C=CCc1cc(/C=C2\CC/C(=C\c3ccc(OC4CCCCO4)c(CC=C)c3)C2=O)ccc1OC1CCCCO1 (stereo not given)	–	Non-toxic	–
C=CCc1cc(/C=C/C(=O)/C=C/c2ccc3ccccc3c2)ccc1OC	20	Non-toxic	–
CC(C)=CCOc1ccc(/C=C2\CC/C(=C\c3ccc(OCC=C(C)C)cc3O)C2=O)c(O)c1	20	Non-toxic	–
C=CCc1cc(/C=C/C(=O)/C=C/c2ccccc2Cl)ccc1OC	20	Non-toxic	–
COc1ccc(/C=C/C(=O)/C=C/c2ccc(OCC=C(C)C)cc2)cc1OC	20	Non-toxic	–
COc1cc(/C=C/C(=O)/C=C/c2ccc(OCC=C(C)C)c(OC)c2)ccc1OCC=C(C)C	20	Non-toxic	–
C=CCOc1ccc(/C=C/C(=O)/C=C/c2ccc(OC)c(CC=C)c2)cc1	20	Non-toxic	–
C=CCc1cc(/C=C/C(=O)/C=C/c2ccc(N3CCCCC3)cc2)ccc1OC	20	Non-toxic	–
C=CCc1cc(/C=C/C(=O)/C=C/c2cc(F)ccc2Br)ccc1OC	20	Non-toxic	inhibition [7]: Dose-dependent effect; Stability [9]: Stable; inhibition [8]: Active; inhibition [3]: Active; inhibition [4]: Active; inhibition [5]: Active
